{"data": "Assay results collected from several papers", "target": "Wee1-like protein kinase (WEE1, Homo sapiens, UniProt P30291)", "note": "Each line is one published result; the experiments were not run side by side."}
{"Compound": "O=C(O)[C@H]1[C@H](Cn2nnc3ccccc3c2=O)CC[C@@H]1C(=O)c1ccc(OCCC2CCOCC2)cc1", "test": "cell-free assay, competition with immobilised ligand", "setting": "1 µM", "quantity": "remaining binding", "value": "100%"}
{"Compound": "COc1cc(Cl)c(C(=O)N[C@@H](CN[C@H]2CC[C@@H](N)CC2)Cc2ccc(C#N)cc2)cc1-c1ccc(CN[C@H](C)c2ccc(C)cc2)o1", "test": "enzyme activity, inhibitor", "setting": "1 µM", "quantity": "remaining activity", "value": "102%"}
{"Compound": "Cc1ccc(C(=O)Nc2ccc(CN3CCN(C)CC3)c(C(F)(F)F)c2)cc1C#Cc1cnc2cccnn12", "test": "enzyme activity, inhibitor", "setting": "23.5 nM", "quantity": "remaining activity", "value": "100%"}
{"Compound": "Nc1nc(Nc2ccc(S(N)(=O)=O)cc2)nn1C(=O)c1c(F)cccc1F", "test": "cell-free assay", "setting": "0.5 µM", "quantity": "remaining signal", "value": "83.6%"}
{"Compound": "Cc1c(C(=O)O)cc(-c2ccc(C3CCNCC3)cc2)c2ccc(-c3ccc(C(F)(F)F)cc3)cc12", "test": "binding, competition with immobilised ligand", "setting": "1 µM", "quantity": "remaining binding", "value": "80%"}
{"Compound": "CN1CC(Oc2cnc(C#N)cc2-c2ccn3nc(NC(=O)C4CC4)cc3c2)C1", "test": "enzyme activity, inhibitor", "setting": "1 µM", "quantity": "inhibition", "value": "2%"}
{"Compound": "CC(C)(C)c1nc2c(s1)c1nc(N)ncc1c1ccc(NS(=O)(=O)c3c(F)cccc3F)c(F)c12", "test": "enzyme activity, inhibitor, radiometric", "setting": "1 µM", "quantity": "remaining activity", "value": "87%"}
{"Compound": "COc1cc2ncnc(Nc3ccc(F)c(Cl)c3)c2cc1OCCCN1CCOCC1", "test": "cell-free assay", "setting": "0.5 µM", "quantity": "remaining signal", "value": "93.8%"}
{"Compound": "Cc1ccc(NC(=O)c2ccc(C)c(C(F)(F)F)c2)cc1C#Cc1nn(C2CCC(O)CC2)c2ncnc(N)c12 (stereo not shown)", "test": "cell-free assay", "setting": "10 µM", "quantity": "remaining signal", "value": "95%"}
{"Compound": "O=C1NC(=O)c2cc(Nc3ccc(F)cc3)c(Nc3ccc(F)cc3)cc21", "test": "cell-free assay", "setting": "0.5 µM", "quantity": "remaining signal", "value": "99.6%"}
{"Compound": "Nc1ncnc2occ(-c3ccc(NC(=O)Nc4cc(C(F)(F)F)ccc4F)cc3)c12", "test": "cell-free assay, inhibitor", "setting": "20 µM", "quantity": "remaining signal", "value": "17%"}
{"Compound": "N#Cc1ccc(Nc2ccc3[nH]c(=O)[nH]c3c2)c(Cl)c1", "test": "cell-free assay, competition with immobilised ligand", "setting": "1 µM", "quantity": "remaining binding", "value": "87%"}
{"Compound": "CNc1cc(Oc2cc(C(=O)Nc3cc(N4CCN(C)CC4)cc(C(F)(F)F)c3)ccc2C)ncn1", "test": "target engagement in cells, inhibitor, chemoproteomics", "system": "Huh-7", "setting": "1 µM", "quantity": "inhibition", "value": "-10.9%"}
{"Compound": "Nc1cnc(N2CCc3cc(S(=O)(=O)Nc4c(F)cc(Cl)cc4F)cc(N4CCCC4=O)c32)nc1", "test": "cell-free assay, competition with immobilised ligand", "setting": "1 µM", "quantity": "remaining binding", "value": "72%"}
{"Compound": "Cc1ccc(Nc2nccc(N(C)c3ccc4c(C)n(C)nc4c3)n2)cc1S(N)(=O)=O", "test": "enzyme activity, inhibitor", "setting": "0.5 µM", "quantity": "remaining activity", "value": "95.3%"}
{"Compound": "O=C(Nc1cnn(-c2csc(C(=O)NC3COC3)c2)c1)Nc1ccccc1Cl", "test": "enzyme activity, inhibitor", "setting": "5 µM", "quantity": "remaining activity", "value": "124%"}
